Hits are enriched below; roughly 5.4% of the tested compounds scored in any of these assays.
SKKanGAS inh: S. pyogenes SKKanGAS growth inhibitors in kanamycin, primary screen, streptokinase expression inhibitor project, SKKanGAS strain, BacTiter-Glo luminescence; 6 h; 300,000 compounds, 1.3% hits; inhibition, % at 7.5 µM;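 active = mean replicate score, as percent of positive control median, at least 50; inconclusive = mean below 50 but one replicate at or above 50; inactive = mean and every replicate below 50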;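 note: strain carries kanamycin resistance gene driven by streptokinase promoter and grows in 40 µg/ml kanamycin; loss of luminescence reflects streptokinase promoter inhibition or plain growth inhibition; 0% = median of DMSO wells and 100% = positive control at its reference dose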
aSyn UTR inh: MLPCN primary screen, SNCA 5' untranslated region; alpha-synuclein 5'UTR reporter, inhibitor activity; inhibition, % (tested at 7.5 µM); 300,000 compounds, 0.82% hits; in the data active = inhibition above about 60%; inconclusive = no clear call, values can overlap the other calls;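 note: H4 neuroglioblastoma cells stably carrying SNCA 5'UTR luciferase fusion; 0% = DMSO wells and 100% = positive control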
CSC inhib: cancer stem cell viability inhibitors, primary screen, luminescence; cancer stem cell-like cells viability; inhibition, % at 7.5 µM; 300,000 compounds, 1.1% hits; AID 2717, 2010; in the data active = inhibition above about 75%; inconclusive = no clear call, values can overlap the other calls; tested in HMLE shEcad cells
Mdm2-MdmX inh: inhibitors of human Mdm2-MdmX association, primary screen, cell-based, luminescence, split luciferase, SaOS-2, uHTS. inhibition, % at 8 µM. 330,000 compounds, 3% hits. SaOS-2 split-luciferase Mdm2/MdmX complementation;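 active = inhibition of at least 50% at 8 µM in the primary screen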
T cruzi inh: inhibitors of intracellular T. cruzi growth, primary screen, luminescence, NIH3T3 host cells | AID 1885, 2009 | T. cruzi beta-gal in NIH3T3, 90 h | inhibition, % (test concentration not listed) | 300,000 compounds, 1.4% hits;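 active = mean inhibition across valid replicates above about 55%, limit read from the data; inconclusive = mean below that limit but half or more replicates reach it; inactive = mean below it, under half of replicates reach it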;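 note: signal also drops with host cell toxicity which is not excluded here; 0% = plate median of DMSO wells and 100% = zero luminescence signal; higher percent means less beta-gal luminescence so fewer parasites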
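Incubation – ≥90 h infection period, 3 h prior cell attachment · System – NIH/3T3 fibroblasts plus reporter T. cruzi · Doses – compound pinned at 50 nL/well, DMSO · Read-out basis – percent inhibition of parasite-derived β-gal signal · Signal – luminescent β-galactosidase signal after 60 min lysis · Also added – 5000 T. cruzi trypomastigotes/well · Medium – Low-serum DMEM with 2% FBS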
Active calls of the source: *; ? = inconclusive; . = not tested or not shown.

SMILES	SKKanGAS inh	aSyn UTR inh	CSC inhib	Mdm2-MdmX inh	T cruzi inh
O=C1NC(=O)/C(=C\c2ccc(OCc3ccccc3)cc2)S1	55*	-27	34	12	-7
CCOC(=O)N1CCN(C(=O)c2ccc(Oc3ccc([N+](=O)[O-])cc3)cc2)CC1	3	4	-9	21	-2
Cc1ccc(O)c(C(=O)CC(=O)c2ccc(Cl)cc2)c1	96*	23	37	.	6
NC(=S)N/N=C/c1ncc(C(F)(F)F)cc1Cl	9	61	91*	47	17
Cc1[nH]nc(-c2ccc(O)cc2O)c1-c1ccc(Cl)cc1	-2	12	30	18	4
CCCc1ccc(-c2cc(NC(=O)CSc3nnc(N)s3)n(-c3ccccc3)n2)cc1	8	-146	85*	-84	28
O=C(COC(=O)Cn1cc(C(F)(F)F)ccc1=O)Nc1ccccc1	.	.	.	3	.
Cc1ccc(NC(=O)CSCC(=O)N2CCN(C(=O)c3ccco3)CC2)cc1	.	.	5	20	.
CC(=O)Oc1ccc(/C=C2/CCc3ccccc3C2=O)cc1	35	-50	5	-6	22
CCOC(=O)c1c(NC(=O)Cn2cnc([N+](=O)[O-])n2)sc(C)c1C	-12	23	-6	3	72*
COc1cc(/C=N/NC(=O)Nc2cccc3nsnc23)cc(OC)c1OC	7	-89	.	.	32
Nc1nc(NCc2ccccc2)nc(NCc2ccccc2)c1[N+](=O)[O-]	-2	22	-9	-1	13
CC(=O)c1c(N)c(C#N)c(C)n1-c1ccc(Br)cc1	-7	5	0	11	1
CC(C)(C)c1ccc(-c2nc(C#N)c(NCCCn3ccnc3)o2)cc1	-2	-52	88*	29	48
C=CCN(CC=C)S(=O)(=O)c1ccc(NC(=S)NC(=O)C2CC2)cc1	?	17	4	19	7
N#Cc1cnn2c1nc(N1CCCCC1)c1ccccc12	9	64*	15	47	-1
COC(=O)C1=CN(C2CCCCC2)C=C(C(=O)OC)C1c1ccc2c(c1)OCO2	-10	45	16	18	62*
Cc1[nH]n(-c2ncc(-c3ccccc3)s2)c(=O)c1C(c1ccc(Cl)cc1)C(C#N)C#N (centres undefined)	61*	-16	35	-41	-21
CCCCC[n+]1cccc2c3ccccc3ccc21	-2	26	13	50	73*
Cc1cnc(NC(=O)c2sc3ccccc3c2Cl)s1	27	?	2	-13	-39
CCNS(=O)(=O)c1cccc(C(=O)c2c(C)cc3ccccn23)c1	28	13	.	-2	8
O=C(O)CSCC(=O)N(Cc1ccccc1)c1nc(-c2ccccc2)c(-c2ccccc2)s1	94*	-16	1	-17	4
CCC(=O)OCCNc1cc(Sc2nc3ccccc3s2)c2nonc2c1[N+](=O)[O-]	?	-2	106*	40	46
Cc1ccsc1/C=C/c1ccc2cccc(O)c2n1	101*	-26	92*	-42	22
CCCCn1c(=O)[nH]c(=O)c2c(C(=O)OCC)cc(-c3cccs3)nc21	42	12	-3	27	21
SMILES	SKKanGAS inh	aSyn UTR inh	CSC inhib	Mdm2-MdmX inh	T cruzi inh
CCOc1ccccc1NC(=O)COC(=O)C12CC3CC(CC(O)(C3)C1)C2	.	.	.	12	.
O=C(Nc1ccc(-c2nc3cccnc3s2)cc1)C1CCCO1 (centres undefined)	9	87*	8	11	-4
COc1ccc(C(O)C(CC(=O)NCCCOC(C)C)C(=O)NCCCOC(C)C)cc1OC (centres undefined)	-1	7	-8	-12	-14
COC(=O)[C@H]1[C@H]2C[C@@H]3c4[nH]c5cc(OC)ccc5c4CCN3C[C@H]2C[C@@H](OC(=O)c2ccc(N)cc2)[C@@H]1OC	6	17	-5	14	58*
Cc1cc(C)cc(NC(=O)CN2CCC(C(=O)c3ccccc3)CC2)c1	1	0	16	15	15
Cc1ccc(CS(=O)Cc2ccc(C(=O)N3CCN(c4ccc(F)cc4)CC3)o2)cc1 (centres undefined)	4	-15	2	1	10
COc1ccc(CN2C(=O)C(CC(C)C)Nc3ncnc(N4CCOCC4)c32)cc1 (centres undefined)	-4	14	8	0	-11
O=C(N/N=C(\c1ccccc1)c1ccccn1)c1ccccc1Cl	66*	68*	25	40	62*
CC(=O)OCC1OC(OC2C[C@]3(C)C(CC(O)C4C([C@](C)(CCC=C(C)C)OC5OC(CO)C(O)C(O)C5O)CC[C@]43C)[C@@]3(C)CCC(O)C(C)(C)C23)C(O[C@@H]2OC(C)C(O)C(O)C2O)C(O)C1O (some centres undefined)	.	.	.	-6	.
CC(C)(C)c1ccc2c(c1)OC(C(=O)N/N=C/c1ccc([N+](=O)[O-])o1)CO2 (centres undefined)	66*	-42	29	19	60*
Oc1cccc2ccc(/C=C/c3cccs3)nc12	120*	-172	53	-31	32
CN(CCOc1ccccc1)C(=O)c1cc([N+](=O)[O-])cc([N+](=O)[O-])c1	3	9	1	24	64*
CCc1ccc(CN2CCCC(CCC(=O)N3CCN(c4ccccn4)CC3)C2)o1 (centres undefined)	-8	2	6	15	59*
COc1ccc2ccccc2c1/C=N/Nc1ccc(Cl)c(C(=O)O)c1	10	-22	9	9	-8
N#CCC(=O)N/N=C/c1ccc(Cl)cc1	-9	22	-7	1	-6
COCc1c(C(=O)N/N=C/c2ccncc2)nnn1-c1nonc1N	0	4	-3	24	1
Cc1ccc(C)c(NS(=O)(=O)c2ccc3c(c2)Cc2cc(S(=O)(=O)Nc4cc(C)ccc4C)ccc2-3)c1	.	.	17	.	.
COc1ccc(-c2cc(-c3ccc(C)cc3)n[nH]2)c(O)c1	77*	-144	10	-116	4
COc1ccc(NC(=O)c2cc(-c3cccnc3)nc3c(C)c(C)ccc23)c(OC)c1	0	20	2	-28	56*
COc1ccc(CCn2c(C)c(C(C)=O)c(C(C)=O)c2C)cc1OC	-4	-18	-2	-11	-6
O=C(O)CCC(=O)Nc1ccc(OCC(=O)O)cc1	1	-3	-3	2	-12

Screens deposited in PubChem by several laboratories.
